Calls of active or inactive are those of the source. The rule behind the calls is not given here.
Columns and labels:
QGY-7703 [1] = test: Antiproliferative activity against human QGY-7703 cells assessed as reduction in cell viability incubated for 48 hrs by MTT assay; type: functional, cell-based; details: QGY-7703, 48 h
Summary of the method: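 MTT assay after 48 h exposure at six concentrations, range chosen by cytotoxicity. Inhibition = (ODcontrol − ODtest)/ODcontrol × 100%; IC50 is the concentration halving OD versus untreated cells. Means ± SD of three independent determinations. HepG2 and SMMC-7721 grown in DMEM, QGY-7703 and LO2 in RPMI 1640, with 10% FBS at 37 °C.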

HepG2 [2] = test: Upregulation of Nur77 expression in human HepG2 cells incubated for 6 hrs by Western blot analysis; type: functional, cell-based; details: dose 0.5-2 µM
Summary of the method: (§1)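 HepG2, QGY-7703 and SMMC-7721 cells treated with the indicated concentrations for 6 h. HepG2 also given 2.0 µM over a time course. Lysis in RIPA with protease and phosphatase inhibitors; 40-80 µg protein by SDS-PAGE, nitrocellulose transfer. Membranes blocked with 5% milk, primary antibody overnight, HRP secondary, chemiluminescence. GAPDH as loading control.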

SMMC-7721 [3] = test: Upregulation of Nur77 expression in human SMMC-7721 cells incubated for 6 hrs by Western blot analysis; type: functional, cell-based; details: dose 0.5-2 µM; summary of the method: as §1
HepG2 [4] = test: Upregulation of RARgamma expression in human HepG2 cells at 2 uM incubated for 2 to 12 hrs by Western blot analysis; type: functional, cell-based; details: time 2-12 hrs
Summary of the method: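 HepG2 cells given 2.0 µM for the indicated times. RXRα, RARγ and Nur77 detected by western blot: RIPA lysis with protease and phosphatase inhibitors, 40-80 µg protein by SDS-PAGE, nitrocellulose, 5% milk block, primary antibody overnight, HRP secondary, chemiluminescence read-out.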

[5] = molecular target: T1, Nuclear receptor subfamily 4immunitygroup A member 1 (Homo sapiens, UniProt P22736); test: Modulation of Nur77 in human HepG2 cells assessed as induction of endoplasmic reticulum translocation at 2 uM incubated for 6 hrs by ER-tracker based confocal microscopy; type: subcellular; details: filed as modulator
Summary of the method: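 HepG2 exposed to 2.0 µM for 6 h, then co-stained with Nur77 antibody and ER tracker; confocal imaging.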

HepG2 [6] = test: Induction of morphological changes in human HepG2 cells assessed as vesicles accumulation at 1 to 2 uM incubated for 6 to 12 hrs by phase contrast microscopic analysis; type: functional, cell-based; details: dose 1-2 µM, time 6-12 hrs
Summary of the method: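 HepG2 cells given graded concentrations; morphology monitored at set time points by phase-contrast optical microscopy.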

SMMC-7721 [7] = test: Induction of apoptosis in human SMMC-7721 cells assessed as increase in cleaved PARP level at 0.5 to 2 uM incubated for 12 hrs by Western blot analysis; type: functional, cell-based; details: dose 0.5-2 µM
Summary of the method: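 QGY-7703 (RPMI 1640, 10% FBS) and SMMC-7721 (DMEM) cells at 37 °C, 5% CO2, treated with graded concentrations for 12 h. RIPA lysates (40-80 µg protein) run on SDS-PAGE, transferred to nitrocellulose, immunoblotted for cleaved PARP; chemiluminescence read-out.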

HepG2 [8] = test: Disruption of mitochondrial membrane potential in human HepG2 cells assessed as red fluorescence intensity at 2 uM incubated for 12 hrs by JC-1 staining based flow cytometry (reference value: 23598 units); type: functional
QGY-7703 [9] = test: Induction of autophagy in human QGY-7703 cells assessed as increase in Beclin 1 expression measured after 12 hrs by Western blot analysis; type: functional, cell-based; details: dose 0.5-2 µM
Summary of the method: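 HepG2, QGY-7703 and SMMC-7721 treated with graded concentrations for 12 h. Lysed in RIPA with inhibitors; 40-80 µg protein separated by SDS-PAGE, blotted to nitrocellulose, blocked 1 h in 5% milk, primary antibodies overnight (LC3, Beclin1, Bip, CHOP, TRB3), HRP secondaries, chemiluminescence.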

HepG2 [10] = test: Induction of autophagy in human HepG2 cells assessed as increase in GFP-LC3 puncta formation at 2 uM after 6 hrs by fluorescence microscopic method; type: functional, cell-based
Summary of the method: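 HepG2, or HepG2 and shNur77 HepG2, transfected with GFP-LC3, then given vehicle or 2.0 µM for 6 h; GFP-LC3 puncta visualised by fluorescence microscopy alongside phase-contrast images.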

HepG2 [11] = test: Induction of endoplasmic reticulum stress in human HepG2 cells assessed as increase in p-EIF2a expression at 2 uM measured after 1 to 4 hrs by Western blot analysis; type: functional, cell-based; details: time 1-4 hrs
Summary of the method: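 HepG2 exposed to 2.0 µM over a time course; Nur77, Bip, p-EIF2a, TRB3 and LC3 levels followed by Western blot of RIPA lysates.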

HepG2 [12] = test: Induction of apoptosis in human HepG2 cells assessed as cleaved caspase-3 expression at 2 uM pretreated with autophagy inhibitor, 3-methyladenine for 2 hrs followed by incubation with compound for 12 hrs by Western blot analysis; type: functional, cell-based
Summary of the method: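 HepG2 cells grown to confluence were pretreated 2 h with 2 mM 3-MA (autophagy inhibitor) or 2 mM 4-PBA (ER stress inhibitor), then exposed to compound for 12 h. Proteins (40–80 µg, RIPA lysate) were resolved by SDS-PAGE and blotted for PARP, cleaved caspase-3/-9, Bcl-2 and Bax, with chemiluminescent detection.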

HepG2 [13] = test: Induction of autophagy in human HepG2 cells assessed as LC3-II expression at 2 uM pretreated with ER stress inhibitor, 4-PBA for 2 hrs followed by incubation with compound for 12 hrs by Western blot analysis; type: functional, cell-based
Summary of the method: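 HepG2 grown to confluence, pretreated 2 h with 2 mM 4-PBA, then exposed to test compound for a further 12 h; Western blot for PARP, cleaved caspase-3/-9, Bcl-2, Bax, Bip, EIF2a, TRB3 and LC3.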

HepG2 [14] = test: Induction of apoptosis in human HepG2 cells assessed as Bax/Bcl-2 ratio at 2 uM pretreated with ER stress inhibitor, 4-PBA for 2 hrs followed by incubation with compound for 12 hrs by Western blot analysis; type: functional, cell-based
HepG2 [15] = test: Antitumor activity against human HepG2 cells xenografted in BALB/c mouse assessed as tumor growth inhibition at 10 mg/kg/day, ip administered for 15 days; type: functional; details: 360 h, time 15 day
Summary of the method: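 Subcutaneous flank xenograft of 5×10^6 HepG2 cells in 4-week-old male Balb/c nude mice. At about 100 mm³, 15 mice were randomized into three groups: vehicle, 10 or 20 mg/kg i.p. daily for 15 days. Tumor size was measured every day, and tumors were excised and weighed at the end.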

[16] = Toxicity in BALB/c mouse xenografted with human HepG2 cells assessed as effect on body weight at 10 to 20 mg/kg/day, ip administered for 15 days; type: organism-based; details: in vivo, 360 h, dose 10-20 mg/kg/day, time 15 day
Summary of the method: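 Male Balb/c mice, 4 weeks old, injected subcutaneously in the flank with 5×10^6 HepG2 cells. At about 100 mm³, 15 mice randomized into vehicle, 10 and 20 mg/kg groups. Dosed i.p. once daily for 15 days. Tumour size and body weight measured daily; mice euthanized at the end.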

HepG2 [17] = test: Induction of apoptosis in human HepG2 cells assessed as late apoptotic cells at 1 uM incubated for 12 hrs by Annexin V-FITC/PI staining based flow cytometry (reference value: 1.1%); type: functional
[18] = molecular target: T1, Nuclear receptor subfamily 4immunitygroup A member 1; test: Modulation of Nur77 in human HepG2 cells assessed as induction of nuclear […] pretreated with nuclear export inhibitor, LMB followed by incubation with compound for 12 hrs by fluorescence microscopic analysis; type: cell-based

T1 sequence (P22736 whole entry): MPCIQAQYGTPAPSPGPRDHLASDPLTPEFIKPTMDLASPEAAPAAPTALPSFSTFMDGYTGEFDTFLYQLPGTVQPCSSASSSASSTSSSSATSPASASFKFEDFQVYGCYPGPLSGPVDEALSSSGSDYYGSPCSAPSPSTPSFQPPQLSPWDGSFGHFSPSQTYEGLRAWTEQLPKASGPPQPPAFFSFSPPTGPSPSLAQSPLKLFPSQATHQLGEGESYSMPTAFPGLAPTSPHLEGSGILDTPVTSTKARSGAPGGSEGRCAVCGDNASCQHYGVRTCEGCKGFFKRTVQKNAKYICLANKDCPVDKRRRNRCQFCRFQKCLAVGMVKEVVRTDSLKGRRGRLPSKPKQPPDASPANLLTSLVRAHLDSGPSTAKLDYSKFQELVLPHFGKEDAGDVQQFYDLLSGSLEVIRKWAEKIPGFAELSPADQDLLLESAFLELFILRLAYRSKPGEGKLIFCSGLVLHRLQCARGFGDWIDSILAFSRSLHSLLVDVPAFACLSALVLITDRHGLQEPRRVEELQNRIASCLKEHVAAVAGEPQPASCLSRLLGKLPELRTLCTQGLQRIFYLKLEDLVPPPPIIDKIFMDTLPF

Activity [5]: Active
Activity [18]: inactive
Structure (SMILES): COc1cccc2c(Nc3ccc4[nH]c(C(=O)N/N=C/c5ccc(SC)cc5)cc4c3)cc(C)nc12
IC50 (QGY-7703 [1]): 890 nM
Activity (HepG2 [2]): Dose-dependent effect
Activity (SMMC-7721 [3]): Dose-dependent effect
Activity (HepG2 [4]): inactive
Activity (HepG2 [6]): Active
Activity (SMMC-7721 [7]): Dose-dependent effect
Activity (HepG2 [8]): 10298 U
Activity (QGY-7703 [9]): Dose-dependent effect
Activity (HepG2 [10]): Active
Activity (HepG2 [11]): Active
Activity (HepG2 [12]): inactive
Activity (HepG2 [13]): inactive
Activity (HepG2 [14]): inactive
inhibition in vivo at 10 mg/kg/day (HepG2 [15]): 36.7%
Activity [16]: Non-Toxic
Activity (HepG2 [17]): 16.1%

From ChEMBL document CHEMBL4765399, “Design, synthesis, and biological evaluation of 5-((8-methoxy-2-methylquinolin-4-yl)amino)-1H-indole-2-carbohydrazide derivatives as novel Nur77 modulators” (Eur J Med Chem, 2020)
